Reference: ChEMBL document CHEMBL3875206, “Design, synthesis and biological evaluation of 4'-aminochalcone-rivastigmine hybrids as multifunctional agents for the treatment of Alzheimer's disease” (Bioorg Med Chem, 2017)
pIC50: −log10 of the molar value.

Assays:
[1] = target: Acetylcholinesterase (Electrophorus electricus, UniProt O42275); assay: Inhibition of electric eel AChE using acetylthiocholine iodide as substrate incubated for 15 mins by Ellman's method
Method in brief: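 Ellman spectrophotometric assay: electric eel AChE 0.05 U/mL final, acetylthiocholine iodide 1 mmol/L, phosphate buffer pH 8.0, range of compound concentrations.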

[2] = Inhibition of rat serum BuChE at 50 uM using butyrylthiocholine iodide as substrate incubated for 15 mins by Ellman's method relative to control; conditions: 0.25 h
Method in brief: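 Ellman method with 25% rat serum as BuChE source, butyrylthiocholine iodide 1 mmol/L, phosphate buffer pH 7.4, absorbance at 405 nm. Compounds tested at 50 µM. […] Triplicate wells.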

[3] = Antioxidant activity assessed as trolox equivalents of AAPH radical scavenging activity at 5 uM preincubated for 15 mins followed by AAPH addition measured every 60 sec for 90 mins by ORAC-FL assay; type: functional
Method in brief: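 Peroxyl radicals generated by AAPH (12 mM final) at 37 °C in phosphate buffer pH 7.4 with fluorescein (150 nM final). Sample and fluorescein were preincubated 15 min before AAPH addition. Fluorescence (ex 485/em 535 nm) was read every 60 s for 90 min.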

[4] = target: Amyloid-beta precursor protein (Homo sapiens) (UniProt P05067); assay: Inhibition of self-induced aggregation of amyloid beta (1-42) (unknown origin) at 25 uM after 24 hrs by thioflavin T fluorescence-based fluorimetric method relative to control
Chain of Amyloid-beta precursor protein (Homo sapiens) (P05067 whole entry): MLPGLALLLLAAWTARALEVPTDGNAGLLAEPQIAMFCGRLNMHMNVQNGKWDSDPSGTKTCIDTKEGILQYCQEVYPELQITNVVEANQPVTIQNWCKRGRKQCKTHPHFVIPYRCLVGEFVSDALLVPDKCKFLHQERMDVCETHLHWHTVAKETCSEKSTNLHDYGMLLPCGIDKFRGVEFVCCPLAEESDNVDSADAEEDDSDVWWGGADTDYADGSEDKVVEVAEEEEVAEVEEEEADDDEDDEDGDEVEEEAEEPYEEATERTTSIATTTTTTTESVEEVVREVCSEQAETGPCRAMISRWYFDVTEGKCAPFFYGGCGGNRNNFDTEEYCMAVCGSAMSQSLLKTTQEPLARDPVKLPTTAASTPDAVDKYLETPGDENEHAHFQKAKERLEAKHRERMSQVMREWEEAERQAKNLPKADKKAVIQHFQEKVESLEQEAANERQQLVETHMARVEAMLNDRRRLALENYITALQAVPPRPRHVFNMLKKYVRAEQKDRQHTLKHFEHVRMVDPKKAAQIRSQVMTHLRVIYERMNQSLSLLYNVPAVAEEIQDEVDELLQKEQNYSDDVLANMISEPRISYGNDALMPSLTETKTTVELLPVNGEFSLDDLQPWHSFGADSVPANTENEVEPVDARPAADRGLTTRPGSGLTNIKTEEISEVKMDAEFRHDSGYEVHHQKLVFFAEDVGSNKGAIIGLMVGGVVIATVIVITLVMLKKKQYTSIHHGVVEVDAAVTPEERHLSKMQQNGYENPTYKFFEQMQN
Method in brief: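 Aβ1-42 was pretreated in HFIP, dried and stocked in DMSO. Aβ1-42 (25 µM final) was incubated with compound (25 µM final) in 50 mM phosphate buffer pH 7.4 at 37 °C for 24 h. 5 µM ThT in 50 mM glycine-NaOH pH 8.5 was then added. Fluorescence was read at ex 446/em 490 nm. Inhibition = (1−IFi/IFc)×100 after background subtraction, in triplicate.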

[5] = Inhibition of Cu2+-mediated aggregation of amyloid beta (1-42) (unknown origin) at 25 uM after 24 hrs by thioflavin T fluorescence-based fluorimetric method relative to control; type: functional
Method in brief: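 HFIP-pretreated Aβ1-42 (25 µM) was incubated with Cu2+ (25 µM), with or without compound (25 µM final), in 20 mM HEPES/150 mM NaCl pH 6.6 at 37 °C for 24 h. 5 µM ThT in 50 mM glycine-NaOH pH 8.5 was then added. Fluorescence was read at ex 446/em 490 nm. Percent inhibition was taken versus no-inhibitor control after background subtraction, in triplicate.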

[6] = target: T1, Amine oxidase [flavin-containing] A (Homo sapiens, UniProt P21397); assay: Inhibition of recombinant human MAO-A expressed in baculovirus infected High 5 insect cells at 10 uM using kynuramine as substrate incubated for 30 mins by spectrofluorometric method relative to control; conditions: 0.5 h
T1 sequence (P21397 whole entry): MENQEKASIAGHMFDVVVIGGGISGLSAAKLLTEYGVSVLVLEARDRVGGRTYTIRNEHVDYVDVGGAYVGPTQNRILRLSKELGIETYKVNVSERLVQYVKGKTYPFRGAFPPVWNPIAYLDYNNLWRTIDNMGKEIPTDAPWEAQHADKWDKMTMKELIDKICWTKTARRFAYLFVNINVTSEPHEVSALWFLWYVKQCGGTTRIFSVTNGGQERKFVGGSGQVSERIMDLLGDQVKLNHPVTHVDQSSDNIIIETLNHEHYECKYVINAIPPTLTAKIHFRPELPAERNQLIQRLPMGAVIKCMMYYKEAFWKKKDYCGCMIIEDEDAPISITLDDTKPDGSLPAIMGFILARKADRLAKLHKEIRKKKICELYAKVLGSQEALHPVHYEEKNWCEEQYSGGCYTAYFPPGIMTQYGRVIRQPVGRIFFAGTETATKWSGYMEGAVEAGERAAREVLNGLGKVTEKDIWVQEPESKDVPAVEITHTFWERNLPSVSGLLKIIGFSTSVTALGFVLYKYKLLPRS
Method in brief: (§1)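 Recombinant human MAO-A or MAO-B (7.5 µg/mL) with kynuramine substrate in 100 mM potassium phosphate pH 7.4 (KCl-isotonic), <4% DMSO, 30 min at 37 °C. Stopped with 2 N NaOH. 4-Hydroxyquinoline was measured fluorometrically (ex 310/em 400 nm) against a calibration curve. Single-point inhibition at 10 µM. IC50 from six-concentration sigmoidal curves, triplicate. SI = IC50(MAO-A)/IC50(MAO-B).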

[7] = target: T2, Amine oxidase [flavin-containing] B (Homo sapiens, UniProt P27338); assay: Inhibition of recombinant human MAO-B expressed in baculovirus infected High 5 insect cells 10 uM using kynuramine as substrate incubated for 30 mins by spectrofluorometric method relative to control; conditions: 0.5 h; method in brief: as §1
T2 sequence (P27338 whole entry): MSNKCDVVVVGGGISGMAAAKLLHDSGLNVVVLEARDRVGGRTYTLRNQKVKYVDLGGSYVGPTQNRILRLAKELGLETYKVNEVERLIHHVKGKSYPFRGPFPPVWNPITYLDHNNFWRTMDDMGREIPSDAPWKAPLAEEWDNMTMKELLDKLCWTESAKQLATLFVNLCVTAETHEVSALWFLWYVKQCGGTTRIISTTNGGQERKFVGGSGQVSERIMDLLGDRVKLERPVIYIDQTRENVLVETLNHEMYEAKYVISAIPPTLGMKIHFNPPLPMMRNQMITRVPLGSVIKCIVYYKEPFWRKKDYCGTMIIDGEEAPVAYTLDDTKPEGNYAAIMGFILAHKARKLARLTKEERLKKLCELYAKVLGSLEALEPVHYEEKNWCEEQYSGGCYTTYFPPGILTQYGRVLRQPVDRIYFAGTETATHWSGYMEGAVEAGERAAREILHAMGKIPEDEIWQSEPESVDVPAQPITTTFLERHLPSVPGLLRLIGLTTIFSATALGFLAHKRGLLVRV

[8] = target: T2, Amine oxidase [flavin-containing] B; assay: Inhibition of recombinant human MAO-B expressed in baculovirus infected High 5 insect cells using kynuramine as substrate incubated for 30 mins by spectrofluorometric method; type: cell-based
[9] = species on record: Homo sapiens; assay: Selectivity index, ratio of IC50 for recombinant human MAO-A expressed in baculovirus infected High 5 insect cells to IC50 for recombinant human MAO-B expressed in baculovirus infected High 5 insect cells
Method in brief: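 Recombinant human MAO-A or MAO-B (7.5 µg/mL) with kynuramine substrate in 100 mM potassium phosphate pH 7.4 (KCl-isotonic), <4% DMSO, 30 min at 37 °C. Stopped with 2 N NaOH. Single-point inhibition at 10 µM. IC50 from six-concentration sigmoidal curves, triplicate. SI = IC50(MAO-A)/IC50(MAO-B).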

Chain of Acetylcholinesterase (O42275 whole entry): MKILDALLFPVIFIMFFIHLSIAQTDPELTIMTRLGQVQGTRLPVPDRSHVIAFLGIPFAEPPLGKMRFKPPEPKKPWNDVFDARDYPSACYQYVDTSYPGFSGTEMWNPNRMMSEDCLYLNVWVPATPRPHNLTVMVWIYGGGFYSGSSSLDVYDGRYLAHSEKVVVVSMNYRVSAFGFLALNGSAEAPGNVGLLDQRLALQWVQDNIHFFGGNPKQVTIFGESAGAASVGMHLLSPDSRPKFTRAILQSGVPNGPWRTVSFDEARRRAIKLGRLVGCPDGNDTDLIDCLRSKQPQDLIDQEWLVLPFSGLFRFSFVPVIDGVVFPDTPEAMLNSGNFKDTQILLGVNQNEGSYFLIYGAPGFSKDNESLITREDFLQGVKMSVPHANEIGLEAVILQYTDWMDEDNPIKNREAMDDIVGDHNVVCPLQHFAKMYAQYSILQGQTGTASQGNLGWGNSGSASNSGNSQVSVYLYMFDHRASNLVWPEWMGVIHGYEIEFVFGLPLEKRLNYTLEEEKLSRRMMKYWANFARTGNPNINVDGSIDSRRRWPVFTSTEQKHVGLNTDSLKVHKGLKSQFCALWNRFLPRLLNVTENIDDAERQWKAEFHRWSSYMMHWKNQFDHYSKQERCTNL

| SMILES | pIC50 [1] | inhibition (INH) [2] | Activity [3] | inhibition [4] | inhibition [5] | inhibition at 10 µM [6] | inhibition at 10 µM [7] | pIC50 [8] | Ratio IC50 [9] |
| --- | --- | --- | --- | --- | --- | --- | --- | --- | --- |
| CN(C)c1ccc(/C=C/C(=O)c2ccc(OC(=O)N3CCOCC3)cc2O)cc1 | 5.10 | < 10% | 2.04 µMequiv/µM | 83.6% | 79.7% | 34.6% | 42.3% | – | – |
| COc1cc(/C=C/C(=O)CC(=O)/C=C/c2ccc(O)c(OC)c2)ccc1O | – | – | – | – | 67.2% | – | – | – | – |
| CN(C)c1ccc(/C=C/C(=O)c2ccc(OC(=O)N3CCOCC3)cc2OC(=O)N2CCOCC2)cc1 | 4.24 | < 10% | 1.85 µMequiv/µM | 33.3% | 41.4% | 15% | 40.2% | – | – |
| CN(C)c1ccc(/C=C/C(=O)c2ccc(OC(=O)N3CCCCC3)cc2O)cc1 | 5.16 | < 10% | 2.51 µMequiv/µM | 70.2% | 73.9% | 27.8% | 31.1% | – | – |
| CN(C)C(=O)Oc1ccc(C(=O)/C=C/c2ccc(N(C)C)cc2)c(OC(=O)N(C)C)c1 | < 4.00 | < 10% | 2.16 µMequiv/µM | 34.7% | 56.2% | 34.6% | 5.1% | – | – |
| CN(C)c1ccc(/C=C/C(=O)c2ccc(OC(=O)N3CCN(Cc4ccccc4)CC3)cc2O)cc1 | 4.67 | < 10% | 3.51 µMequiv/µM | 89.4% | 94.2% | 42.1% | 41.6% | – | – |
| CN1CCN(C(=O)Oc2ccc(C(=O)/C=C/c3ccc(N(C)C)cc3)c(O)c2)CC1 | 4.92 | < 10% | 2.08 µMequiv/µM | 87.9% | 75.5% | 49.5% | 25.1% | – | – |
| CCN(CC)C(=O)Oc1ccc(C(=O)/C=C/c2ccc(N(C)C)cc2)c(O)c1 | 4.76 | < 10% | 2.2 µMequiv/µM | 76.7% | 49% | 24.4% | – | 5.46 | – |
| CCN(C)C(=O)Oc1ccc(C(=O)/C=C/c2ccc(N(C)C)cc2)c(O)c1 | 4.84 | < 10% | 3.14 µMequiv/µM | 98% | 88% | 25.9% | – | 5.68 | > 4.76 |
| CCN1CCN(C(=O)Oc2ccc(C(=O)/C=C/c3ccc(N(C)C)cc3)c(O)c2)CC1 | 5.06 | < 10% | 2.54 µMequiv/µM | 83.2% | 89.2% | 42.5% | 30% | – | – |
| CN(C)c1ccc(/C=C/C(=O)c2ccc(OC(=O)N3CCCC3)cc2OC(=O)N2CCCC2)cc1 | 4.52 | < 10% | 2.45 µMequiv/µM | 48% | 26.3% | 25.2% | 34.6% | – | – |
| O=C(/C=C/c1ccc(N2CCCC2)cc1)c1ccc(OC(=O)N2CCCC2)cc1O | 4.85 | < 10% | 0.35 µMequiv/µM | 44.4% | 48.9% | 15.2% | – | 6.15 | – |
| O=C(/C=C/c1ccc(N2CCCCC2)cc1)c1ccc(OC(=O)N2CCCC2)cc1O | 4.97 | < 10% | 1.2 µMequiv/µM | 57.2% | 59.8% | 19.6% | – | 6.11 | – |
| O=C(/C=C/c1ccc(N2CCOCC2)cc1)c1ccc(OC(=O)N2CCCC2)cc1O | 4.20 | < 10% | 0.51 µMequiv/µM | 44.4% | 48.9% | 15.2% | – | 6.15 | > 14.1 |
| CCN(CC)c1ccc(/C=C/C(=O)c2ccc(OC(=O)N3CCCC3)cc2O)cc1 | 4.93 | < 10% | 1.02 µMequiv/µM | 67.8% | 67.1% | 21% | – | 5.17 | – |
| CN(C)c1ccc(/C=C/C(=O)c2ccc(OC(=O)N3CCCCC3)cc2OC(=O)N2CCCCC2)cc1 | 4.49 | < 10% | 2.41 µMequiv/µM | 38% | 23.8% | 17% | 30.1% | – | – |
